Source: ChEMBL document CHEMBL2146367, “Novel fluorescent ceramide derivatives for probing ceramidase substrate specificity” (Bioorg Med Chem, 2012)

Legend:
[1] = substrate: CCCCCCCCCCCCCCCC(=O)N[C@@H](CO)[C@H](O)/C=C/CCCCCCCCCNc1ccc([N+](=O)[O-])c2nonc12; assay: (§1) Activity of human recombinant acid ceramidase expressed in baculovirus infected Sf9 cells after 150 mins by Lineweaver-Burk plot analysis
Summary of the method: (§2)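 Recombinant human aCDase expressed in insect cells, at a fixed enzyme level, in 200 mM sodium acetate pH 4.5 with 200 mM NaCl and 0.1% Triton X-100. Substrate varied from 5 to 150 µM or 5 to 180 µM, added from DMSO stocks (DMSO <5% v/v), 37 °C for 150 min. Chloroform/methanol extraction, TLC, fluorescence imaging of cleaved and uncleaved spots. KM, Vmax and kcat taken from Lineweaver-Burk plots, mean ± SD of three independent experiments.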

[2] = substrate: CCCCCCCCCCCCC/C=C/[C@@H](O)[C@H](CO)NC(=O)CCCCCCCCCCCOc1ccc2c(=O)cc3oc4cc(N(CC)CC)ccc4nc-3c2c1; assay: as §1; summary of the method: as §2
[3] = substrate: CCCCCCCCCCCCCCCC(=O)N[C@@H](CO)[C@H](O)/C=C/CCCCCCCCCOc1ccc2c(=O)cc3oc4cc(N(CC)CC)ccc4nc-3c2c1; assay: as §1; summary of the method: as §2
[4] = substrate: CCCCCCCCCCCCC/C=C/[C@@H](O)[C@H](CO)NC(=O)CCCCCCCCCCCNc1ccc([N+](=O)[O-])c2nonc12; assay: as §1; summary of the method: as §2
[5] = substrate: CCCCCCCCCCCCCCCC(=O)N[C@@H](CO)[C@H](O)/C=C/CCCCCCCCCNc1ccc([N+](=O)[O-])c2nonc12; assay: (§3) Activity of human recombinant acid ceramidase expressed in baculovirus infected Sf9 cells assessed per ug of protein after 150 mins by Lineweaver-Burk plot analysis; summary of the method: as §2
[6] = substrate: CCCCCCCCCCCCC/C=C/[C@@H](O)[C@H](CO)NC(=O)CCCCCCCCCCCOc1ccc2c(=O)cc3oc4cc(N(CC)CC)ccc4nc-3c2c1; assay: as §3; summary of the method: as §2
[7] = substrate: CCCCCCCCCCCCCCCC(=O)N[C@@H](CO)[C@H](O)/C=C/CCCCCCCCCOc1ccc2c(=O)cc3oc4cc(N(CC)CC)ccc4nc-3c2c1; assay: as §3; summary of the method: as §2
[8] = substrate: CCCCCCCCCCCCC/C=C/[C@@H](O)[C@H](CO)NC(=O)CCCCCCCCCCCNc1ccc([N+](=O)[O-])c2nonc12; assay: as §3; summary of the method: as §2
[9] = substrate: CCCCCCCCCCCCCCCC(=O)N[C@@H](CO)[C@H](O)/C=C/CCCCCCCCCNc1ccc([N+](=O)[O-])c2nonc12; assay: (§4) Activity of human recombinant neutral ceramidase after 60 mins by Lineweaver-Burk plot analysis
Summary of the method: (§5)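 Human recombinant nCDase held at 20 ng/mL in 200 mM sodium acetate pH 7.0 with 200 mM NaCl and 0.1% Triton X-100. Substrate varied from 5 to 150 or 5 to 180 µM, DMSO <5%. Incubated 60 min at 37 °C, chloroform/methanol quench, TLC with fluorescence imaging. Kinetic constants from Lineweaver-Burk plots, mean ± SD of triplicate experiments.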

[10] = substrate: CCCCCCCCCCCCC/C=C/[C@@H](O)[C@H](CO)NC(=O)CCCCCCCCCCCOc1ccc2c(=O)cc3oc4cc(N(CC)CC)ccc4nc-3c2c1; assay: as §4; summary of the method: as §5
[11] = substrate: CCCCCCCCCCCCCCCC(=O)N[C@@H](CO)[C@H](O)/C=C/CCCCCCCCCOc1ccc2c(=O)cc3oc4cc(N(CC)CC)ccc4nc-3c2c1; assay: as §4; summary of the method: as §5
[12] = substrate: CCCCCCCCCCCCC/C=C/[C@@H](O)[C@H](CO)NC(=O)CCCCCCCCCCCNc1ccc([N+](=O)[O-])c2nonc12; assay: as §4; summary of the method: as §5
[13] = substrate: CCCCCCCCCCCCCCCC(=O)N[C@@H](CO)[C@H](O)/C=C/CCCCCCCCCNc1ccc([N+](=O)[O-])c2nonc12; assay: (§6) Activity of human recombinant neutral ceramidase assessed per ng of protein after 60 mins by Lineweaver-Burk plot analysis; summary of the method: as §5
[14] = substrate: CCCCCCCCCCCCC/C=C/[C@@H](O)[C@H](CO)NC(=O)CCCCCCCCCCCOc1ccc2c(=O)cc3oc4cc(N(CC)CC)ccc4nc-3c2c1; assay: as §6; summary of the method: as §5
[15] = substrate: CCCCCCCCCCCCCCCC(=O)N[C@@H](CO)[C@H](O)/C=C/CCCCCCCCCOc1ccc2c(=O)cc3oc4cc(N(CC)CC)ccc4nc-3c2c1; assay: as §6; summary of the method: as §5
[16] = substrate: CCCCCCCCCCCCC/C=C/[C@@H](O)[C@H](CO)NC(=O)CCCCCCCCCCCNc1ccc([N+](=O)[O-])c2nonc12; assay: as §6; summary of the method: as §5
[17] = substrate: CCCCCCCCCCCCC/C=C/[C@@H](O)[C@H](CO)NC(=O)CCCCCCCCCCCNc1ccc([N+](=O)[O-])c2nonc12; assay: Activity of mouse neutral ceramidase after 30 mins by TLC-based fluorescence imaging

B1: Acid ceramidase (Homo sapiens), Q13510 (protein)
chain: MPGRSCVALVLLAAAVSCAVAQHAPPWTEDCRKSTYPPSGPTYRGAVPWYTINLDLPPYKRWHELMLDKAPVLKVIVNSLKNMINTFVPSGKIMQVVDEKLPGLLGNFPGPFEEEMKGIAAVTDIPLGEIISFNIFYELFTICTSIVAEDKKGHLIHGRNMDFGVFLGWNINNDTWVITEQLKPLTVNLDFQRNNKTVFKASSFAGYVGMLTGFKPGLFSLTLNERFSINGGYLGILEWILGKKDVMWIGFLTRTVLENSTSYEEAKNLLTKTKILAPAYFILGGNQSGEGCVITRDRKESLDVYELDAKQGRWYVVQTNYDRWKHPFFLDDRRTPAKMCLNRTSQENISFETMYDVLSTKPVLNKLTVYTTLIDVTKGQFETYLRDCPDPCIGW
How did the Km [1] turn out when B1 was run?
The Km was 204 µM.

What about the Vmax [1] of the same protein?
Its Vmax is 12.2 pmol/min.

What about the Km [2] of the same protein?
The Km was 110 µM.

What about the Vmax [2] of the same protein?
The Vmax was 7.2 pmol/min.

What about the Km [3] of the same protein?
The Km was 81.8 µM.

And the Vmax [3]?
The Vmax was 3.9 pmol/min.

What about the Km [4] of the same protein?
The Km was 86.9 µM.

What about the Vmax [4] of the same protein?
Its Vmax is 4.4 pmol/min.

And the specific activity [5]?
Its specific activity is 0.244 pmol/min/µg.

What about the specific activity [6] of the same protein?
Its specific activity is 0.143 pmol/min/µg.

What about the specific activity [7] of the same protein?
The specific activity was 0.078 pmol/min/µg.

What about the specific activity [8] of the same protein?
Its specific activity is 0.0882 pmol/min/µg.

B2: Neutral ceramidase (Homo sapiens), Q9NR71 (protein)
chain: MAKRTFSNLETFLIFLLVMMSAITVALLSLLFITSGTIENHKDLGGHFFSTTQSPPATQGSTAAQRSTATQHSTATQSSTATQTSPVPLTPESPLFQNFSGYHIGVGRADCTGQVADINLMGYGKSGQNAQGILTRLYSRAFIMAEPDGSNRTVFVSIDIGMVSQRLRLEVLNRLQSKYGSLYRRDNVILSGTHTHSGPAGYFQYTVFVIASEGFSNQTFQHMVTGILKSIDIAHTNMKPGKIFINKGNVDGVQINRSPYSYLQNPQSERARYSSNTDKEMIVLKMVDLNGDDLGLISWFAIHPVSMNNSNHLVNSDNVGYASYLLEQEKNKGYLPGQGPFVAAFASSNLGDVSPNILGPRCINTGESCDNANSTCPIGGPSMCIAKGPGQDMFDSTQIIGRAMYQRAKELYASASQEVTGPLASAHQWVDMTDVTVWLNSTHASKTCKPALGYSFAAGTIDGVGGLNFTQGKTEGDPFWDTIRDQILGKPSEEIKECHKPKPILLHTGELSKPHPWHPDIVDVQIITLGSLAITAIPGEFTTMSGRRLREAVQAEFASHGMQNMTVVISGLCNVYTHYITTYEEYQAQRYEAASTIYGPHTLSAYIQLFRNLAKAIATDTVANLSRGPEPPFFKQLIVPLIPSIVDRAPKGRTFGDVLQPAKPEYRVGEVAEVIFVGANPKNSVQNQTHQTFLTVEKYEATSTSWQIVCNDASWETRFYWHKGLLGLSNATVEWHIPDTAQPGIYRIRYFGHNRKQDILKPAVILSFEGTSPAFEVVTI
B2 was tested. Which Km [9] did it give?
Its Km is 193 µM.

What about the Vmax [9] of the same protein?
Its Vmax is 31.8 pmol/min.

And the Km [10]?
The Km was 85.3 µM.

And the Vmax [10]?
The Vmax was 10 pmol/min.

What about the Km [11] of the same protein?
The Km was 36.4 µM.

And the Vmax [11]?
Its Vmax is 5.3 pmol/min.

What about the Km [12] of the same protein?
Its Km is 190 µM.

What about the Vmax [12] of the same protein?
Its Vmax is 62.4 pmol/min.

And the specific activity [13]?
Its specific activity is 1.6 pmol/min/ng.

And the specific activity [14]?
The specific activity was 0.5 pmol/min/ng.

And the specific activity [15]?
Its specific activity is 0.26 pmol/min/ng.

What about the specific activity [16] of the same protein?
Its specific activity is 3.1 pmol/min/ng.

B3: Neutral ceramidase (Mus musculus), Q9JHE3 (protein)
chain: MAKRTFSTLEAFLIFLLVIMTVITVALLTLLFVTSGTIENHKDSGNHWFSTTLGSTTTQPPPITQTPNFPSFRNFSGYYIGVGRADCTGQVSDINLMGYGKNGQNARGLLTRLFSRAFILADPDGSNRMAFVSVELCMISQRLRLEVLKRLESKYGSLYRRDNVILSAIHTHSGPAGFFQYTLYILASEGFSNRTFQYIVSGIMKSIDIAHTNLKPGKIFINKGNVANVQINRSPSSYLLNPQSERARYSSNTDKEMLVLKLVDLNGEDLGLISWFAIHPVSMNNSNHFVNSDNMGYAAYLFEQEKNKGYLPGQGPFVAGFASSNLGDVSPNILGPHCVNTGESCDNDKSTCPNGGPSMCMASGPGQDMFESTHIIGRIIYQKAKELYASASQEVTGPVLAAHQWVNMTDVSVQLNATHTVKTCKPALGYSFAAGTIDGVSGLNITQGTTEGDPFWDTLRDQLLGKPSEEIVECQKPKPILLHSGELTIPHPWQPDIVDVQIVTVGSLAIAAIPGELTTMSGRRFREAIKKEFALYGMKDMTVVIAGLSNVYTHYITTYEEYQAQRYEAASTIYGPHTLSAYIQLFRDLAKAIATDTVANMSSGPEPPFFKNLIASLIPNIADRAPIGKHFGDVLQPAKPEYRVGEVVEVIFVGANPKNSAENQTHQTFLTVEKYEDSVADWQIMYNDASWETRFYWHKGILGLSNATIYWHIPDTAYPGIYRIRYFGHNRKQELLKPAVILAFEGISSPFEVVTT
How did the Km [17] turn out when B3 was run?
Its Km is 22.3 µM.

What about the Vmax [17] of the same protein?
Its Vmax is 4.7 pmol/min.
